# Measured values published in ChEMBL document CHEMBL4699659, “Discovery of 4-amino-1H-pyrazolo[3,4-d]pyrimidin derivatives as novel discoidin domain receptor 1 (DDR1) inhibitors” (Bioorg Med Chem, 2021).
# Legend:
# [1] = molecular target: Epithelial discoidin domain-containing receptor 1 (Homo sapiens, UniProt Q08345); experiment: Inhibition of DDR1 (unknown origin) using fluorescein-poly GAT as substrate measured after 1 hr by LANCE ULTRA kinase assay
# HCT-116 [2] = experiment: Antiproliferative activity against human HCT-116 cells overexpressing DDR1 assessed as inhibition of cell proliferation at 10 uM measured after 72 hrs by MTT assay relative to control; assay type: functional
# Procedure, shortened: (§1)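 Adherent cells seeded at 3000–4000 per well, then given compound at 10 μM in 100 μL medium on day two. After 72 h, MTT added for a further 4–5 h and absorbance read at 570 nm. Percent growth inhibition taken from sample absorbance as a ratio to untreated control.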
# MDA-MB-231 [3] = experiment: Antiproliferative activity against human MDA-MB-231 cells overexpressing DDR1 assessed as inhibition of cell proliferation at 10 uM measured after 72 hrs by MTT assay relative to control; assay type: functional; procedure, shortened: as §1
# HCT-116 [4] = experiment: Antiproliferative activity against human HCT-116 cells overexpressing DDR1 assessed as inhibition of cell proliferation measured after 72 hrs by MTT assay; assay type: functional, cell-based; conditions: HCT-116, 72 h
# Procedure, shortened: (§2)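 Adherent cells seeded at 3000–4000 per well and dosed the next day with a dilution series in 100 μL medium. Exposure 72 h, then MTT incubation 4–5 h and absorbance read at 570 nm. Inhibition expressed as sample/control absorbance ratio; IC50 determined only for compounds giving […] inhibition at 10 μM.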
# MDA-MB-231 [5] = experiment: Antiproliferative activity against human MDA-MB-231 cells overexpressing DDR1 assessed as inhibition of cell proliferation measured after 72 hrs by MTT assay; assay type: functional, cell-based; conditions: MDA-MB-231, 72 h; procedure, shortened: as §2
# Chain of Epithelial discoidin domain-containing receptor 1 (Q08345 whole entry, the tested form may be a part): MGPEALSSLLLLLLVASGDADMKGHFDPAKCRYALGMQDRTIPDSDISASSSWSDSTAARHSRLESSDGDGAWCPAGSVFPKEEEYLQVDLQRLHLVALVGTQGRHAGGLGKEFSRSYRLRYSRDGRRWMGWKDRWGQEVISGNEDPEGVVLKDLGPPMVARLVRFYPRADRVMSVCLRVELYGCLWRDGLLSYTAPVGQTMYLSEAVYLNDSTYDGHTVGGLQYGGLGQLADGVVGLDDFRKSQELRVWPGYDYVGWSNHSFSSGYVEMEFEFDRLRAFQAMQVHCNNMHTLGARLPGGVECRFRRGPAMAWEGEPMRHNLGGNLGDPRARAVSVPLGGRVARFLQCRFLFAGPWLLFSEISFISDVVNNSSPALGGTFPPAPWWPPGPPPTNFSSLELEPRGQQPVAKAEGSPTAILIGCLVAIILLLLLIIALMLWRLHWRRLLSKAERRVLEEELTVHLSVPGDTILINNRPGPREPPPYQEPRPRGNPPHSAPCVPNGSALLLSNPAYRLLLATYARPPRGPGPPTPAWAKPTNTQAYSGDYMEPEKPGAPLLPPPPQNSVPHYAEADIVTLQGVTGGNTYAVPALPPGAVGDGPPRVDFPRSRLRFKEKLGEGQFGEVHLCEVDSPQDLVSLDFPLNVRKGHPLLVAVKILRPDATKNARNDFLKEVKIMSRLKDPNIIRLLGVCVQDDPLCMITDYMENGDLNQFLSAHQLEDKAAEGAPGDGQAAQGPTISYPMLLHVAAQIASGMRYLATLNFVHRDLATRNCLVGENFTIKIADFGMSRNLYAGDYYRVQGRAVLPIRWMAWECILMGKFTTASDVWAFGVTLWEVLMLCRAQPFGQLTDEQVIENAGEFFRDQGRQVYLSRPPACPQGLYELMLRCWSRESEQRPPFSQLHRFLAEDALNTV
SMILES,IC50 [1] [µM],IC50 (HCT-116 [4]) [µM],IC50 (MDA-MB-231 [5]) [µM],inhibition at 10 µM (HCT-116 [2]) [%],inhibition at 10 µM (MDA-MB-231 [3]) [%]
Cc1ccc(NC(=O)c2ccc(CN3CCOCC3)c(Cl)c2)cc1Oc1ccc(-c2n[nH]c3ncnc(N)c23)cc1,2.17,,,58.3,96.5
Cc1ccc(NC(=O)c2cccc(CN3CCN(C)CC3)c2)cc1Oc1ccc(-c2n[nH]c3ncnc(N)c23)cc1,1.21,4.47,,99.8,99.3
Cc1ccc(NC(=O)c2ccc(CN3CCN(C)CC3)c(F)c2)cc1Oc1ccc(-c2n[nH]c3ncnc(N)c23)cc1,,,,73.2,92.1
Cc1ccc(NC(=O)c2ccc(CN3CCC(C)CC3)cc2)cc1Oc1ccc(-c2n[nH]c3ncnc(N)c23)cc1,,1.37,2.76,99.9,97.4
Cc1ccc(NC(=O)c2ccc(CN3CCCC3)cc2)cc1Oc1ccc(-c2n[nH]c3ncnc(N)c23)cc1,,3.04,,100,98.8
Cc1ccc(NC(=O)c2ccc(CN3CCN(C)CC3)c(Cl)c2)cc1Oc1ccc(-c2n[nH]c3ncnc(N)c23)cc1,,2.91,3.83,99.9,99.2
Cc1ccc(NC(=O)c2ccc(CN3CCOCC3)c(F)c2)cc1Oc1ccc(-c2n[nH]c3ncnc(N)c23)cc1,24.4,> 10,,11.1,93.1
Cc1ccc(NC(=O)c2ccc(CN3CCN(C)CC3)cc2)cc1Oc1ccc(-c2n[nH]c3ncnc(N)c23)cc1,2.69,> 10,,26.7,94.5
Cc1ccc(NC(=O)c2ccc(CN3CCCCC3)cc2)cc1Oc1ccc(-c2n[nH]c3ncnc(N)c23)cc1,,2,2.68,99.6,98.7
CN1CCN(Cc2ccc(C(=O)Nc3cccc(Oc4ccc(-c5n[nH]c6ncnc(N)c56)cc4)c3)cc2C(F)(F)F)CC1,0.044,5.96,4.29,99.8,98.2
Cc1ccc(NC(=O)c2ccc(CN3CCOCC3)c(Br)c2)cc1Oc1ccc(-c2n[nH]c3ncnc(N)c23)cc1,2.47,> 10,,35,81.3
Cc1ccc(C(=O)Nc2ccc(CN3CCN(C)CC3)c(C(F)(F)F)c2)cc1C#Cc1cnc2ccnn2c1,0.005,,,,
Cc1ccc(NC(=O)c2ccc(CN3CCOCC3)cc2)cc1Oc1ccc(-c2n[nH]c3ncnc(N)c23)cc1,,4.89,3.53,97.2,99
Cc1cn(-c2cc(NC(=O)c3ccc(C)c(Nc4nccc(-c5cccnc5)n4)c3)cc(C(F)(F)F)c2)cn1 [NILOTINIB],,5.75,7.31,88.1,93.6

# The next lines start with results.
IC50 [1] [µM],IC50 (HCT-116 [4]) [µM],IC50 (MDA-MB-231 [5]) [µM],SMILES,inhibition at 10 µM (HCT-116 [2]) [%],inhibition at 10 µM (MDA-MB-231 [3]) [%]
0.416,> 10,,Cc1ccc(NC(=O)c2ccc(CN3CCOCC3)c(C(F)(F)F)c2)cc1Oc1ccc(-c2n[nH]c3ncnc(N)c23)cc1,20.5,71.3
0.044,4,3.36,Cc1ccc(NC(=O)c2ccc(CN3CCN(C)CC3)c(C(F)(F)F)c2)cc1Oc1ccc(-c2n[nH]c3ncnc(N)c23)cc1,100,97.9
2.81,,> 10,Cc1ccc(NC(=O)c2ccc(CN3CCC(C)CC3)c(C(F)(F)F)c2)cc1Oc1ccc(-c2n[nH]c3ncnc(N)c23)cc1,73.7,42.1
,> 10,,CCN1CCN(Cc2ccc(C(=O)Nc3ccc(C)c(Oc4ccc(-c5n[nH]c6ncnc(N)c56)cc4)c3)cc2)CC1,33.6,88.7
1.19,> 10,,Cc1ccc(NC(=O)c2ccc(CN3CCCC3)c(C(F)(F)F)c2)cc1Oc1ccc(-c2n[nH]c3ncnc(N)c23)cc1,34.9,98.5
0.975,> 10,> 10,Cc1ccc(NC(=O)c2ccc(CN3CCCCC3)c(C(F)(F)F)c2)cc1Oc1ccc(-c2n[nH]c3ncnc(N)c23)cc1,36.9,29.6
0.131,4.51,3.21,Cc1ccc(NC(=O)c2ccc(CN3CCN(C)CC3)c(I)c2)cc1Oc1ccc(-c2n[nH]c3ncnc(N)c23)cc1,99.7,98.9
0.07,5.48,3.85,CCN1CCN(Cc2ccc(C(=O)Nc3ccc(C)c(Oc4ccc(-c5n[nH]c6ncnc(N)c56)cc4)c3)cc2C(F)(F)F)CC1,99.7,99.3
,6.56,,Cc1ccc(NC(=O)c2ccc(CN3CCN(C)CC3)c(Br)c2)cc1Oc1ccc(-c2n[nH]c3ncnc(N)c23)cc1,99.5,100
